Activity calls are given as the source filed them. The rule behind the calls is not given here.

One may read the inhibition as the percentage by which the read-out fell short of the control.

Data set [1] deals with RAW264.7. Description: Effect on TNFalpha production in mouse RAW264.7 cells at 100 uM incubated for 18 hrs by ELISA method. Format: cell-based. Conditions: raw264.7, 18 h. A digest of the protocol: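 Compound alone, without LPS, was added to RAW 264.7 murine macrophage-like cells and incubated 18 h. TNF-α in culture supernatants was quantified by commercial ELISA and compared with levels from unstimulated cells.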
For orientation: In an ELISA, binding on a coated surface is turned into a signal by an enzyme label.

For data set [2], the system named is RAW264.7. Nature of the data set: Inhibition of LPS-induced TNFalpha production in mouse RAW264.7 cells at 100 uM incubated for 18 hrs by ELISA method. Format: functional. Conditions: for inhibition at 100 µM: RAW264.7, 18 h. An outline of the steps:
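RAW 264.7 cells were co-treated with compound plus 10 ng/mL LPS (R595) for 18 h. Supernatant TNF-α was measured by commercial ELISA and compared with cells stimulated with LPS only.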

Data set [3] deals with RAW264.7. Description: Cytotoxicity against mouse RAW264.7 cells at 100 uM incubated for 18 hrs by LDH release assay. It counts as cell-based. Conditions: raw264.7, 18 h. A digest of the protocol: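 RAW 264.7 murine macrophage-like cells were treated with compound for 18 h. Culture supernatants were then collected and assayed for lactate dehydrogenase activity released from dead or dying cells, using a commercial LDH cytotoxicity kit. Vehicle and lysis-buffer controls were included. Data are means ± SD, n = 2.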

Consider `CCCCCCCCCCCC(=O)NCC(C)C`, for which the Activity result in the data set with RAW264.7 [1] and in the data set on RAW264.7 [3] was “Non-toxic” in each case. Besides, the inhibition entry in the data set with RAW264.7 [2] is “Active”.

As to `CCCCCCC/C=C/C=C/C(=O)NCC(C)C`, the Activity result in the data set on RAW264.7 [1] and with RAW264.7 [3] was “Non-toxic” throughout. Moreover, the inhibition entry in the data set with RAW264.7 [2] was “Active”.

With `CCCCCCCCCCCc1nc(C(C)C)cs1`, in the data set on RAW264.7 [2], the inhibition entry was “inactive”. Further, the Activity entry with RAW264.7 [3] is listed as “Non-toxic”.

With `CCCCCCCCCCCc1nc(CC(C)C)cs1`, the inhibition result with RAW264.7 [2] is “inactive”. Further, the Activity entry in the data set on RAW264.7 [3] is reported as “Non-toxic”.

Consider `CCCCCCCCCCCC(=O)NCC(C)CC` (stereo not drawn), for which the Activity result in the data set on RAW264.7 [1] and with RAW264.7 [3] was “Non-toxic” each time. In the data set on RAW264.7 [2], the inhibition entry is “Active”.

Regarding `CCCCCCCCC/C=C/C(=O)NCC(C)C`, the Activity result in the data set on RAW264.7 [1] and in the data set on RAW264.7 [3] was “Non-toxic” in each case. In addition, the inhibition result in the data set on RAW264.7 [2] was “Active”.

For `CCCCCCCC(=O)NCC(C)C`, the Activity entry in the data set with RAW264.7 [1] and in the data set with RAW264.7 [3] was “Non-toxic” throughout. In addition, the inhibition result in the data set with RAW264.7 [2] is “Active”.

Take `CCCCCCCCCCCCNCC(C)C`: the Activity result is reported as “Non-toxic” in the data set with RAW264.7 [1] and “Toxic” with RAW264.7 [3]. For the same compound, the inhibition at 100 µM in the data set with RAW264.7 [2] came to 99.8%.

For `CCCCCCCCC/C=C/C(=O)NCc1ccccc1`, the Activity result in the data set with RAW264.7 [1] and in the data set on RAW264.7 [3] was “Non-toxic” in each case. The same compound had an inhibition at 100 µM in the data set on RAW264.7 [2] of 29.8%.

Regarding `CCCCCCCCCCCC(=O)NCc1ccccc1` [N-BENZYLDODECANAMIDE], the Activity entry with RAW264.7 [1] and with RAW264.7 [3] was “Non-toxic” in each case. This compound came in with an inhibition at 100 µM in the data set with RAW264.7 [2] of 32.4%.

On to `CCCCCCCCCCCC(=O)NCCCCCC`, for which the Activity result in the data set on RAW264.7 [1] and with RAW264.7 [3] was “Non-toxic” each time. Also, in the data set on RAW264.7 [2], the inhibition result is “Active”.

For the compound `CCCCCCCCCC(=O)NCC(C)C` [TETRAHYDROPELLITORINE], the Activity result in the data set on RAW264.7 [1] and in the data set with RAW264.7 [3] was “Non-toxic” throughout. Further, the inhibition result in the data set on RAW264.7 [2] was “Active”.

Consider `CCCC(=O)NCC(C)C`, for which the Activity entry with RAW264.7 [1] and with RAW264.7 [3] was “Non-toxic” in each case. In the data set with RAW264.7 [2], the inhibition entry is “Active”.

Regarding `CCCCCCCCC/C=C/C(=O)NCC(C)CC` (stereo not drawn), the values for the Activity entry in the data set on RAW264.7 [1] and in the data set on RAW264.7 [3] were “Non-toxic” and “Toxic”, respectively. In the data set with RAW264.7 [2], the inhibition result was “Active”.

With `CCCCCC(=O)NCC(C)C`, the Activity entry in the data set with RAW264.7 [1] and in the data set with RAW264.7 [3] was “Non-toxic” each time. In the data set on RAW264.7 [2], the inhibition entry was “Active”.
